Converted amounts (≈) assume the structure as drawn. The source made the active and inactive calls. No cut-off for these calls is given here.
Columns and labels:
NIH3T3 = test: (§1) Cytotoxicity against mouse NIH3T3 cells assessed as reduction in cell viability incubated for 72 hrs by SRB assay; assay type: toxicity, cell-based; conditions: nih3t3
HeLa = test: Cytotoxicity against human HeLa cells assessed as reduction in cell viability incubated for 72 hrs by SRB assay; assay type: toxicity, cell-based
HEK293 = test: Cytotoxicity against HEK293 cells assessed as reduction in cell viability incubated for 72 hrs by SRB assay; assay type: toxicity, cell-based, Homo sapiens
HT-29 = test: Cytotoxicity against human HT-29 cells assessed as reduction in cell viability incubated for 72 hrs by SRB assay; assay type: toxicity, cell-based
[1] = tested on: Mycobacteroides abscessus; test: Antibacterial activity against Mycobacterium abscessus Bamboo harboring inactive clarithromycin-sensitive erm41 C28 sequevar assessed as bacterial growth inhibition incubated for 3 days in 7H9 medium by optical density based method; assay type: functional; conditions: 72 h, time 3 day
[2] = Kinetic solubility of compound in PBS at 0.78 to 500 uM measured immediately by nephelometric method; assay type: physicochemical; conditions: buffer, dose 0.78-500 µM
How it was run: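 DMSO stocks prediluted in DMSO, then diluted 1:50 into PBS (2 % DMSO final) and read immediately by nephelometry at 0.78–500 μM; blank-corrected data fitted by segmental regression; quadruplicates from one stock.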

[3] = tested on: Mycolicibacterium smegmatis; test: Antibacterial activity against Mycobacterium smegmatis mc2 155 expressing tomato RFP assessed as bacterial growth inhibition incubated for 3 days in 7H9 medium by RFP fluorescence based broth microdilution method; assay type: functional; conditions: mc2 155, 72 h, time 3 day
How it was run: (§2)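 Broth microdilution in 7H9 with 10 % ADS and 0.05 % Tween 80. Twofold nine-point dilution series. Inoculum 5 x 10⁵ cells/mL taken from a mid-log preculture. Incubation at 37 °C, 3 days for M. smegmatis and M. abscessus, 5 days for M. intracellulare. Read-out by RFP fluorescence (ex 544/em 590 nm). Controls were 1 % DMSO and 100 μM amikacin. MIC₉₀ from duplicates, averaged.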

[4] = tested on: Mycobacterium intracellulare; test: Antibacterial activity against Mycobacterium intracellulare ATCC 35761 expressing tomato RFP assessed as bacterial growth inhibition incubated for 5 days in 7H9 medium by RFP fluorescence based broth microdilution method; assay type: functional; conditions: ATCC 35761, 120 h, time 5 day; how it was run: as §2
[5] = tested on: Mycobacteroides abscessus; test: Antibacterial activity against Mycobacterium abscessus ATCC 19977 expressing tomato RFP assessed as bacterial growth inhibition incubated for 3 days in 7H9 medium by RFP fluorescence based broth microdilution method; assay type: functional; conditions: ATCC 19977, 72 h, time 3 day; how it was run: as §2
A2780 = test: Cytotoxicity against human A2780 cells assessed as reduction in cell viability incubated for 72 hrs by SRB assay; assay type: toxicity, cell-based
[6] = tested on: Mycobacteroides abscessus; test: Antibacterial activity against Mycobacterium abscessus ATCC 19977 expressing tomato RFP assessed as bacterial growth inhibition incubated for 3 days in MHII medium by RFP fluorescence based broth microdilution method; assay type: functional; conditions: ATCC 19977, 72 h, time 3 day
How it was run: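 Broth microdilution in MHII broth with 0.05 % Tween 80, against the RFP-expressing strain. Twofold nine-point dilution series. Inoculum 5 x 10⁵ cells/mL from a mid-log preculture. Incubated 3 days at 37 °C. Read-out by RFP fluorescence (ex 544/em 590 nm). Controls were 1 % DMSO and 100 μM amikacin. MIC₉₀ from duplicates, averaged.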

A-375 = test: Cytotoxicity against human A-375 cells assessed as reduction in cell viability incubated for 72 hrs by SRB assay; assay type: toxicity, cell-based
[7] = tested on: Mycobacterium tuberculosis; test: Antibacterial activity against Mycobacterium tuberculosis H37Rv ATCC 27294 assessed as bacterial growth inhibition incubated for 7 days in 7H9 medium by optical density based microplate reader analysis; assay type: functional; conditions: H37Rv ATCC 27294, 168 h, time 7 day
How it was run: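 Compounds serially diluted in flat-bottom 96-well plates. Mid-log culture mixed in to a final OD₆₀₀ of 0.05. Sealed plates incubated in humidified boxes at 37 °C for 7 days with shaking at 80 rpm. Turbidity read at 600 nm. MIC₉₀ taken from dose–response curves. Two biological replicates, averaged.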

[8] = tested on: Mycobacteroides abscessus; test: Antibacterial activity against Mycobacterium abscessus ATCC 19977 expressing tomato RFP infected in human THP-1 cells assessed as bacterial growth inhibition incubated for 4 days in RPMI medium by RFP fluorescence based assay; assay type: functional; conditions: ATCC 19977, 96 h, time 4 day
How it was run: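 RFP M. abscessus washed, moved into RPMI, filtered through 5 µm and opsonised with 10 % human serum for 30 min. THP-1 cells infected at MOI 5:1 with PMA 40 ng/mL for 4 h at 37 °C, then washed. Infected cells (1x10⁵/well) given a ten-point twofold series. Incubated 4 days at 37 °C, 5 % CO₂. Cells PFA-fixed and DAPI-stained. RFP quantified by imaging. Controls were DMSO and 1.5 µM bedaquiline. Duplicate.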

MCF7 = test: Cytotoxicity against human MCF7 cells assessed as reduction in cell viability incubated for 72 hrs by SRB assay; assay type: toxicity, cell-based
[9] = as §1; assay type: toxicity, cell-based; conditions: mouse, NIH3T3 cells
[10] = Stability in mouse plasma at 1 uM measured over 120 mins by HPLC-MS/MS analysis; assay type: ADME, cell-free; conditions: 2 h
[11] = Metabolic stability in pooled human liver microsomes assessed as half life at 2 uM measured over 40 mins in presence of NADPH-cofactor system by HPLC-MS/MS analysis; assay type: ADME, Microsome
How it was run: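 Pooled mixed-gender human liver microsomes at 0.42 mg protein/mL in 100 mM phosphate pH 7.4 with MgCl₂ and an NADPH-regenerating system. Test compound 2 μM, 1.6 % solvent, at 37 °C. Five time points over 40 min, stopped with acetonitrile, analysed by HPLC-MS/MS. t1/2 from the slope of ln(AUC) versus time. Controls lacked NADPH. Duplicates.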

[12] = tested on: Mycobacteroides abscessus; test: Antibacterial activity against MMV688845-resistant Mycobacterium abscessus Bamboo 845R-2.1 harboring rpoB/beta subunit P473L mutation assessed as bacterial growth inhibition incubated for 3 days by optical density based analysis; assay type: functional; conditions: Bamboo 845R-2.1, 72 h, time 3 day
How it was run: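 Tenfold-point twofold dilution series in 7H9, final DMSO 1 %. Final ranges typically 50–0.098 or 6.25–0.012 μM. Mid-log culture added to an initial OD₆₀₀ of 0.05 (5*10⁶ CFU/mL). Incubated 3 days at 37 °C with shaking at 110 rpm. Growth taken as OD₆₀₀ on day 3 minus day 0, as % of drug-free wells. MIC₉₀ read visually from the curves. Clarithromycin as control. Two biological replicates, averaged.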

[13] = Stability in human plasma at 1 uM measured over 120 mins by HPLC-MS/MS analysis; assay type: ADME, cell-free; conditions: 2 h
[14] = tested on: Mycobacteroides abscessus; test: Bactericidal activity against Mycobacterium abscessus ATCC 19977 assessed as reduction in viable bacteria at 6.25 uM incubated for 4 days by microplate dilution assay relative to control; assay type: functional; conditions: time 4 day
[15] = tested on: Mycobacteroides abscessus; test: Bactericidal activity against Mycobacterium abscessus ATCC 19977 assessed as reduction in viable bacteria at 3.13 uM incubated for 4 days by microplate dilution assay relative to control; assay type: functional; conditions: time 4 day
How it was run: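 After 4 days in the microplate dilution assay, 10 µl samples (undiluted or 1:100) were plated on 7H10 with glycerol, ADS and 400 µg/mL hygromycin. Colonies counted after 4 days at 37 °C. Done in triplicate. CFU/mL compared with the inoculum counted before incubation.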

[16] = tested on: Mycobacteroides abscessus; test: Antibacterial activity against Mycobacterium abscessus; assay type: functional
[17] = tested on: Mycobacteroides abscessus; test: Bactericidal activity against Mycobacterium abscessus ATCC 19977 assessed as reduction in viable bacteria at 6.25 to 12.5 uM incubated for 4 days by microplate dilution assay; assay type: functional, organism-based; conditions: dose 6.25-12.5 µM, time 4.0 day
[18] = tested on: Mycobacterium tuberculosis; test: Antibacterial activity against Mycobacterium tuberculosis; assay type: functional
[19] = tested on: Mycobacteroides abscessus; test: Bactericidal activity against Mycobacterium abscessus ATCC 19977 assessed as reduction in viable bacteria incubated for 4 days by microplate dilution assay; assay type: functional; conditions: time 4 day

`O=C(N[C@H](Cc1ccccc1)C(=O)Nc1cc(F)ccc1N1CCS(=O)(=O)CC1)c1ccccc1F` showed an EC50 (NIH3T3) of 24.2 µM, an EC50 (HeLa) greater than 30 µM and an EC50 (HEK293) greater than 30 µM. The EC50 (HT-29) was greater than 30 µM, the MIC50 [1] was 0.4 µM (≈ 0.205 µg/mL) and the MIC90 [1] was 4.5 µM (≈ 2.31 µg/mL). The Kinetic_solubility [2] was 32 µM, the MIC90 [3] was 1.56 µM (≈ 0.801 µg/mL) and the MIC90 [4] was 0.1 µM (≈ 0.0514 µg/mL). It also gave an MIC90 [5] of 3.13 µM (≈ 1.61 µg/mL), an EC50 (A2780) of 23.2 µM and an MIC90 [6] of 3.13 µM (≈ 1.61 µg/mL). The EC50 (A-375) was greater than 30 µM, the MIC90 [7] was 0.78 µM (≈ 0.401 µg/mL) and the MIC50 [8] was 0.39 µM (≈ 0.2 µg/mL). It also gave an MIC90 [8] of 3.13 µM (≈ 1.61 µg/mL) and an EC50 (MCF7) of 25.9 µM.
For `O=C(N[C@H](Cc1ccccc1)C(=O)Nc1ccccc1N1CCS(=O)(=O)CC1)c1ccccc1F`, the EC50 at 72 h [9] was greater than 30 µM, the Stability [10] was “Stable” and the EC50 (HeLa) was greater than 30 µM. It also gave a t1/2 [11] of 1.5 min, an EC50 (HT-29) greater than 30 µM and an MIC50 [1] of 0.23 µM (≈ 0.114 µg/mL). It also gave an MIC90 [1] of 4.3 µM (≈ 2.13 µg/mL), a Kinetic_solubility [2] of 64 µM and an MIC90 [3] of 0.78 µM (≈ 0.387 µg/mL). It also gave an MIC90 [12] of 42 µM (≈ 20.8 µg/mL), an MIC90 [4] of 0.05 µM (≈ 0.0248 µg/mL) and an MIC90 [5] of 0.78 µM (≈ 0.387 µg/mL). The Stability [13] was “Stable”, the Activity [14] was 99% and the EC50 (A2780) was greater than 30 µM. For the same compound, the MIC90 [6] was 1.56 µM (≈ 0.773 µg/mL), the EC50 (A-375) was greater than 30 µM and the Activity [15] was 95%. The MIC90 [7] was 0.2 µM (≈ 0.0991 µg/mL), the MIC50 [8] was 0.39 µM (≈ 0.193 µg/mL) and the MIC90 [8] was 6.25 µM (≈ 3.1 µg/mL). The EC50 (MCF7) was greater than 30 µM.
With `O=C(N[C@H](Cc1ccccc1)C(=O)Nc1ccccc1N1CCOCC1)c1cccs1` the MIC90 [16] was 7 µM (≈ 3.05 µg/mL), the EC50 at 72 h [9] was greater than 30 µM and the Activity [17] was “inactive”. For the same compound, the Stability [10] was “Unstable”, the EC50 (HeLa) was greater than 30 µM and the t1/2 [11] was 1.7 min. It also gave an MIC90 [18] of 1.2 µM (≈ 0.523 µg/mL), an EC50 (HT-29) greater than 30 µM and an MIC50 [1] of 1.7 µM (≈ 0.74 µg/mL). For the same compound, the MIC90 [1] was 4.4 µM (≈ 1.92 µg/mL), the Kinetic_solubility [2] was 82 µM and the MIC90 [3] was 0.78 µM (≈ 0.34 µg/mL). It also gave an MIC90 [12] greater than 100 µM, an MIC90 [4] of 0.78 µM (≈ 0.34 µg/mL) and an MIC90 [5] of 6.25 µM (≈ 2.72 µg/mL). The Stability [13] was “Stable”, the EC50 (A2780) was greater than 30 µM and the MBC99 [19] was 50 µM (≈ 21.8 µg/mL). It also gave an MIC90 [6] of 12.5 µM (≈ 5.44 µg/mL), an EC50 (A-375) greater than 30 µM and an MIC90 [7] of 0.78 µM (≈ 0.34 µg/mL). For the same compound, the MIC50 [8] was 1.56 µM (≈ 0.679 µg/mL), the MIC90 [8] was 12.5 µM (≈ 5.44 µg/mL) and the EC50 (MCF7) was greater than 30 µM.

From ChEMBL document CHEMBL5344415, “Synthesis and Characterization of Phenylalanine Amides Active against Mycobacterium abscessus and Other Mycobacteria” (J Med Chem, 2023)
